PAX8 inh HTS – inhibitors of PAX8-driven TPO luciferase reporter, primary screen, RMG-I cells, single concentration; SteadyGlo, 24 h; inhibition, % at 12.6 µM; hit rate 1.2% among 360,000; AID 652154, 2013;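 active = mean replicate inhibition at least 60% with every replicate also reaching 60%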;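 also: luciferase light reporting Pax8 driven TPO promoter activity; plate controls were median of neutral control wells for no effect and mitoxantrone controls for full effect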
CFTR F508del cor – F508del CFTR correction, initial screen, CFBE line, single point | CFBE cells, YFP halide quenching; stimulated with forskolin plus potentiator P3; % fluorescence drop versus neutral controls | activity (quench increase), % at 7.58 µM | hit rate 0.36% among 350,000 | AID 720511, 2013;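 active = mean added fluorescence quench of at least 8% versus neutral control, with both replicates also reaching 8%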;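 also: cells transiently co-express mutant CFTR-F508del with the halide-sensitive YFP; corrector assay measuring rescue of mutant channel to the surface after 24 h compound exposure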
Env fusion inh – inhibitors of HIV-1 Env-driven cell-cell fusion, primary screen, HeLa-JRFL effector, CEM21 target cells, luciferase; inhibition, % at 12.3 µM; hit rate 1.1% among 360,000;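 active = mean replicate inhibition score of at least 50 and every replicate individually at or above 50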;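 also: 0% = plate neutral controls and 100% = maraviroc near 300 nM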
EWS-Fli inh – EWS/Fli-driven NR0B1 reporter inhibitors, primary screen, A673 cells, NR0B1 luciferase, luminescence, MLPCN library; viability-normalised; inhibition, % at 12.6 µM; hit rate 0.67% among 350,000;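 active = mean inhibition of at least 50% after viability correction, with every replicate also passing that limit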;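 also: firefly luciferase signal divided by Alamar Blue viability fluorescence both relative to DMSO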
PGC1a acetyl inh – inhibitors of PGC1a acetylation signal, primary screen, cell-based, U2OS, AlphaScreen, inhibitor mode | AlphaScreen anti-acetyl-lysine; with virally co-expressed GCN5 acetyltransferase | inhibition, % at 15.6 µM | hit rate 0.17% among 350,000;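 active = every replicate shows inhibition of at least 40%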;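 also: 0% = neutral control wells and 100% = positive control wells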
FN deposition inh – inhibitors of fibronectin matrix deposition, primary screen, AH1F cells, Alexa488-fibronectin fluorescence, plate reader. AH1F fibroblasts, overnight. inhibition, % at 12.6 µM. hit rate 0.086% among 350,000. AID 743247, 2014;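 active = mean inhibition across replicates of 30% or more, regardless of how many single replicates reach that level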;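 also: positive control wells lacked labelled fibronectin entirely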
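Material: AH1F fibroblast monolayer depositing Alexa488-labelled fibronectin into matrix / Amount: 10000 AH1F cells per well / Signal: fluorescence 485/525 nm / Medium: DMEM, 2% serum / Compound: single dose, pinned / Incubation: 1 h cell adhesion before compound, then overnight fibronectin incubation / Reagent: Alexa488-FN, 24 nM final / Read-out: inhibition of fibronectin deposition signal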
* marks the source's active call; other numbers are inactive results; ? = inconclusive; nt = no result shown; [ ] = remark or other dose. This is a sample that favours compounds with a hit; in the whole collection about 2.3% have one here.

SMILES	PAX8 inh HTS	CFTR F508del cor	Env fusion inh	EWS-Fli inh	PGC1a acetyl inh	FN deposition inh
S=c1sc2c(Cl)ncnc2n1-c1ccccc1	93*	-5	-58	74*	64*	12
COc1ccccc1S(=O)(=O)N1CC[C@@H]2[C@H]1c1cc(-c3ccccc3)ccc1N(C)[C@H]2CO	-1	0	nt	6	-2	1
CNC(=O)C[C@@H]1CC[C@H]2[C@H](COc3ccc(NC(=O)NC4CCCC4)cc3C(=O)N2C)O1	-23	0	1[16.7 µM]	-4	4	-21
CCN1C(=O)[C@H]2[C@@H](c3ccc(C)cc3)N3C(=O)N(c4cccc(Br)c4)C(=O)[C@@]3(CC(C)C)[C@H]2C1=O	-1	-3	104*	-11	-14	5
CCOC(=O)/C(=C\c1cccnc1)C(=O)c1cc(C(C)=O)c(Nc2ccccc2)s1	nt	nt	nt	nt	84*	nt
O=C1CCC(CCc2nc3ccccc3[nH]2)(c2ccccc2)C(=O)N1 (stereo not drawn)	14	11*	-10	-1	-3	nt
CCn1c(SCC(=O)N2CCN(c3ccccc3)CC2)nnc1-c1c[nH]c2ccccc12	21	2	65*	22	-6	11
C=CCn1c(COc2cccc(C)c2C)nnc1SCC(=O)N1CCN(c2ccccc2)CC1	0	nt	64*	-10	nt	0
O=C1[C@H]2[C@@H](c3ccc(F)cc3)N3C(=O)N(c4cccc(Br)c4)C(=O)[C@@]3(Cc3ccccc3)[C@H]2C(=O)N1C1CCCCC1	20	-1	107*	18	-16	0
CC(C)NC(=O)N(C)C[C@H]1Oc2ccc(NC(=O)Nc3ccc(C(F)(F)F)cc3)cc2C(=O)N([C@@H](C)CO)C[C@H]1C	9	2	12[16.7 µM]	-5	-8	nt
O=S(=O)(NCC1CCCO1)c1ccc(S(=O)(=O)N(Cc2ccccc2F)C2CCCCC2)cc1 (stereo not drawn)	nt	nt	59*	nt	-28	0
O=C1NCCCOCc2cn(nn2)CC[C@H]1Cc1ccc(-c2ccccc2)cc1	nt	nt	nt	nt	nt	-22
COc1ccc(-c2c[n+]3c(n2-c2ccc(C)cc2)CCCCC3)cc1	99*	2	11	24	5	3
COc1ccc(S(=O)(=O)Nc2ccc3c(c2)C(=O)N([C@H](C)CO)C[C@H](C)[C@H](CN(C)S(=O)(=O)c2ccc(C)cc2)OCCCC[C@H](C)O3)cc1	72*	4	-11[16.7 µM]	9	1	-8
COc1ccc(CN2C[C@H](C)[C@H](OC)CN(C)C(=O)c3cc(NC(=O)c4nc5ccccc5s4)ccc3OC[C@@H]2C)cc1	-4	6	nt	6	-16	5
CCN1Cc2cc(C(=O)NCCN3CCCC3)nc(-c3cccc(C4=CCCC4)c3)c2[C@H]1CCO	nt	nt	nt	nt	nt	3
C(=N\Nc1nc2ccccc2[nH]1)/c1cccc2nccnc12	10	nt	4	-13	8	11
O=C(c1ccc(CS(=O)c2ccccc2Cl)o1)N1CCOCC1 (stereo not drawn)	-20	0	-11	2	3	-7
CNC[C@H]1Oc2ccccc2C(=O)N(C)C[C@H]1C	nt	nt	nt	nt	nt	2
C=CCn1cc(/C=C/c2cc[n+](C)cc2)c2ccccc21	93*	nt	?	25	nt	-7
COc1ccc(-c2csc(NC(=O)c3ccccc3NS(=O)(=O)c3ccc(C)cc3)n2)cc1	0	2	nt	15	-4	-6
CCOC(=O)[C@H]1[C@H]2COc3ccc(Br)cc3[C@@H]2N2C(=O)c3c(C)cc(C)cc3NC(=O)[C@@]12C	17	-2	67*	6	-15	15
Cc1ccc(S(=O)(=O)N(C)C[C@@H]2Oc3ncc(-c4ccncc4)cc3C(=O)N([C@H](C)CO)C[C@@H]2C)cc1	nt	-1	1[16.7 µM]	-2	-11	-5
O=C(Cc1cccs1)N1CCN(S(=O)(=O)c2ccc(Br)cc2)CC1	7	3	2	-5	nt	2
O=C(NCC[C@@H]1CC[C@@H](NC(=O)C2CC2)[C@@H](CO)O1)c1ccc(F)cc1	nt	-1	2[16.7 µM]	-4	-21	nt
SMILES	PAX8 inh HTS	CFTR F508del cor	Env fusion inh	EWS-Fli inh	PGC1a acetyl inh	FN deposition inh
CO[C@@H]1CN(C)C(=O)c2cc(NC(=O)Nc3ccc(Cl)cc3)ccc2OC[C@H](C)N(C)C[C@H]1C	5	0	60*[16.7 µM]	13	4	-4
CC1Cc2cc(S(=O)(=O)N3CCC(C(=O)N(C)Cc4ccco4)CC3)ccc2N1C(=O)C1CCC1 (stereo not drawn)	61*	0	0	nt	-10	4
Cc1ccc(C(=O)Nc2ccc3c(c2)CCC3)cc1	10	nt	-87	59*	-2	-5
COc1ccc2c3c([nH]c2c1)[C@@H](CO)NCC31CN(Cc2ccccc2F)C1	nt	0	nt	-7	2	nt
CN(C)c1cccc2c(S(=O)(=O)NCC3CCN(C(=O)C(=O)c4cc5ccccc5o4)CC3)cccc12	62*	4	11	10	nt	14
CC(C)CCOP(=O)(c1ccc(N(C)C)cc1)C(O)c1c(Cl)cccc1Cl (stereo not drawn)	-4	1	75*	17	-9	-4
NCC(=O)NNC(=O)OCC1c2ccccc2-c2ccccc21	-7	8.6*	-25	3	-13	2
COC(=O)c1c(-c2ccsc2)sc2ccc(-c3cc(OC)c(OC)c(OC)c3)cc12	6	4	59*	9	nt	-4
CCOc1ccc(NC(=O)CC2C(=O)N(c3ccc(OC)cc3)C(=O)N2CCc2cccs2)cc1 (stereo not drawn)	35	-1	nt	9	nt	4
CCN(CC)S(=O)(=O)c1cccc(NC(=O)Nc2cccc(C(F)(F)F)c2)c1	102*	nt	118*	nt	22	-6
COc1ccc2c3c(n(C)c2c1)[C@H](CO)N(S(C)(=O)=O)CC31CN(C(=O)Nc2cccc(F)c2)C1	-6	1	nt	nt	-11	nt
COc1ccccc1Nc1cc2cc(Br)ccc2c(=O)[nH]1	18	2	-112	21	14	-9
CC(C)NC(=O)N(C)C[C@@H]1Oc2c(NS(C)(=O)=O)cccc2C(=O)N(C)C[C@@H]1C	nt	nt	nt	nt	nt	-12
COc1ccc(S(=O)(=O)Nc2ccc3c(c2)C(=O)N([C@H](C)CO)C[C@H](C)[C@H](CN(C)S(=O)(=O)c2ccc(Cl)cc2)OCCCC[C@@H](C)O3)cc1	1	3	-54[16.7 µM]	-3	6	0
COc1ccc(CN(C)C[C@H]2OCCCC[C@@H](C)Oc3ccc(NS(=O)(=O)c4ccc(OC)cc4)cc3C(=O)N([C@H](C)CO)C[C@H]2C)cc1	13	2	nt	nt	3	-14
COC(=O)C1=C(C(=O)OC)[C@]2([C@H]3CCCCN[C@@H](Cc4ccccc4)C(=O)N3Cc3ccccc3)C=C[C@H]1O2	74*	0	65*	19	nt	-32

Assay outcomes (PubChem BioAssay)
